Reference: ChEMBL document CHEMBL2157949 (J Med Chem, 2012)
Activity calls are given as the source filed them. No cut-off for these calls is given here.

How the values were obtained:
[1] = Growth inhibition of Chinese hamster PC43-10 cells expressing reduced folate carrier incubated for 96 hrs by CellTiter-blue cell viability assay; format: functional, cell-based; details: Cricetulus griseus, PC43-10, 96 h
R2 [2] = experiment: Growth inhibition of Chinese hamster R2 cells deficient in reduced folate carrier and human folate receptor alpha incubated for 96 hrs by CellTiter-blue cell viability assay; format: cell-based, Cricetulus griseus; details: R2, 96 h
[3] = Growth inhibition of Chinese hamster RT16 cells expressing human folate receptor alpha incubated for 96 hrs by CellTiter-blue cell viability assay; format: functional, cell-based; details: Cricetulus griseus, RT16, 96 h
[4] = Growth inhibition of Chinese hamster RT16 cells expressing human folate receptor alpha incubated for 96 hrs in presence of folic acid by CellTiter-blue cell viability assay; format: functional, cell-based; details: Cricetulus griseus, RT16, 96 h
R2 [5] = experiment: Growth inhibition of Chinese hamster R2 cells expressing human PCFT incubated for 96 hrs by CellTiter-blue cell viability assay; format: functional, cell-based, Cricetulus griseus; details: R2, 96 h
Outline: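 R2/hPCFT4 CHO cells maintained beforehand in folate-free RPMI 1640 with dialyzed FBS, 25 nM LCV and G418. Assay: ~2500–5000 cells/well in folate-free RPMI 1640 (pH 7.2) with 25 nM LCV, 10% dialyzed FBS, antibiotics and L-glutamine, over a range of drug concentrations.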

KB [6] = experiment: Growth inhibition of human KB cells endogenously expressing RFC/FRalpha/PCFT incubated for 96 hrs by CellTiter-blue cell viability assay; format: functional, cell-based
KB [7] = experiment: Growth inhibition of human KB cells endogenously expressing RFC/FRalpha/PCFT in presence of folic acid incubated for 96 hrs by CellTiter-blue cell viability assay; format: functional, cell-based
IGROV-1 [8] = experiment: Growth inhibition of human IGROV1 cells endogenously expressing RFC/FRalpha/PCFT incubated for 96 hrs by CellTiter-blue cell viability assay; format: functional, cell-based; details: IGROV-1, 96 h
IGROV-1 [9] = experiment: Growth inhibition of human IGROV1 cells endogenously expressing RFC/FRalpha/PCFT in presence of folic acid incubated for 96 hrs by CellTiter-blue cell viability assay; format: functional, cell-based; details: IGROV-1, 96 h
R2 [10] = experiment: Growth inhibition of Chinese hamster R2 cells expressing empty vector control incubated for 96 hrs by CellTiter-blue cell viability assay; details: Cricetulus griseus, R2, 96 h
KB [11] = experiment: Inhibition of colony formation of human KB cells endogenously expressing RFC/FRalpha/PCFT incubated for 14 days by methylene blue staining based clonogenicty assay; format: functional, cell-based; details: 336 h
KB [12] = experiment: Growth inhibition of human KB cells endogenously expressing RFC/FRalpha/PCFT in presence of 50 nM leucovorin incubated for 96 hrs by CellTiter-blue cell viability assay; format: functional, cell-based
Outline: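 KB cells in complete folate-free RPMI 1640 with 10% dialyzed FBS and LCV at 50 nM (versus the standard 2 nM), exposed to a range of antifolate concentrations for up to 96 h. Cell density read by CellTiter-blue fluorescence and normalized to drug-free cells. Representative data from experiments run in duplicate.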

KB [13] = experiment: Growth inhibition of human KB cells endogenously expressing RFC/FRalpha/PCFT in presence of 60 uM adenosine incubated for 96 hrs by CellTiter-blue cell viability assay; format: functional, cell-based
KB [14] = experiment: Growth inhibition of human KB cells endogenously expressing RFC/FRalpha/PCFT in presence of 10 uM thymidine incubated for 96 hrs by CellTiter-blue cell viability assay; format: functional, cell-based
KB [15] = experiment: Growth inhibition of human KB cells endogenously expressing RFC/FRalpha/PCFT in presence of 320 uM 5-amino-4-imidazolecarboxamide incubated for 96 hrs by CellTiter-blue cell viability assay; format: functional, cell-based
IGROV-1 [16] = experiment: Growth inhibition of human IGROV1 cells endogenously expressing RFC/FRalpha/PCFT in presence of 60 uM adenosine incubated for 96 hrs by CellTiter-blue cell viability assay; format: functional, cell-based
IGROV-1 [17] = experiment: Growth inhibition of human IGROV1 cells endogenously expressing RFC/FRalpha/PCFT in presence of 10 uM thymidine incubated for 96 hrs by CellTiter-blue cell viability assay; format: functional, cell-based
IGROV-1 [18] = experiment: Growth inhibition of human IGROV1 cells endogenously expressing RFC/FRalpha/PCFT in presence of 320 uM 5-amino-4-imidazolecarboxamide incubated for 96 hrs by CellTiter-blue cell viability assay; format: functional, cell-based
[19] = molecular target: Folate receptor alpha (Homo sapiens) (UniProt P15328); format: cell-based; details: CHO
Folate receptor alpha (Homo sapiens), sequence (P15328 25-234 limits assumed): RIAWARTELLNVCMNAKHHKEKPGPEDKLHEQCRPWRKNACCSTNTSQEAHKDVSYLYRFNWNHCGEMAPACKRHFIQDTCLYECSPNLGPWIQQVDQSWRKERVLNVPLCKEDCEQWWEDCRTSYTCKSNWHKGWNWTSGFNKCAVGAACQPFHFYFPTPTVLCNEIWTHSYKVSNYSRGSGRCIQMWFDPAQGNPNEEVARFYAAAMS

[20] = molecular target: T1, Proton-coupled folate transporter (Homo sapiens, UniProt Q96NT5); experiment: Inhibition of [3H]MTX transport at human PCFT expressed in Chinese hamster R2 cells at pH 5.5 by Dixon plot; format: cell-based
T1 sequence (Q96NT5 whole entry): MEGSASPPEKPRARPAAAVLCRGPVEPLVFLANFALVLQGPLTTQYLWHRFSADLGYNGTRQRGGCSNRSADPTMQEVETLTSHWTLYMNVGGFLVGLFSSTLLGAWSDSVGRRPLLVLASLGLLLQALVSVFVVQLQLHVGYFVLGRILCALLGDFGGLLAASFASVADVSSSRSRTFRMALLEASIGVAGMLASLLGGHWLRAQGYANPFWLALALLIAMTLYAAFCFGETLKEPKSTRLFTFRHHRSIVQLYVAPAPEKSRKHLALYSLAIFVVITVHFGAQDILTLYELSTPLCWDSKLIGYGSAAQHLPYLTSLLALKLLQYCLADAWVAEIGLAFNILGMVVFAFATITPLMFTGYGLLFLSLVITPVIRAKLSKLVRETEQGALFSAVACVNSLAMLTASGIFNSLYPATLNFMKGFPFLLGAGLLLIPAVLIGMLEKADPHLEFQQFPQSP
Outline: (§1)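 R2/hPCFT4 CHO cells grown in spinner flasks, resuspended in HBS at pH 6.8 or MES-buffered saline at pH 5.5. Uptake quenched with ice-cold DPBS and normalized to protein. Mean ± SE, n=4–8.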

[21] = molecular target: T1, Proton-coupled folate transporter; experiment: Inhibition of [3H]MTX transport at human PCFT expressed in Chinese hamster R2 cells at pH 6.8 by Dixon plot; format: cell-based; outline: as §1
[22] = molecular target: T2, Proton-coupled folate transporter (Homo sapiens) (UniProt Q96NT5); experiment: Ratio of Ki for human PCFT at pH 6.8 to Ki for human PCFT at pH 5.5 by [3H]MTX transport assay
T2 sequence (whole entry): T1 sequence (Q96NT5 whole entry)

[23] = molecular target: T3, Trifunctional purine biosynthetic protein adenosine-3 (Homo sapiens, UniProt P22102); experiment: Inhibition of GARFTase in human IGROV1 cells assessed as reduction in [14C]glycine incorporation into [14C]formyl GAR incubated for 15 hrs in complete folate free RPMI medium in presence of 2 nM leucovorin; format: cell-based, IGROV-1
T3 sequence (P22102 whole entry): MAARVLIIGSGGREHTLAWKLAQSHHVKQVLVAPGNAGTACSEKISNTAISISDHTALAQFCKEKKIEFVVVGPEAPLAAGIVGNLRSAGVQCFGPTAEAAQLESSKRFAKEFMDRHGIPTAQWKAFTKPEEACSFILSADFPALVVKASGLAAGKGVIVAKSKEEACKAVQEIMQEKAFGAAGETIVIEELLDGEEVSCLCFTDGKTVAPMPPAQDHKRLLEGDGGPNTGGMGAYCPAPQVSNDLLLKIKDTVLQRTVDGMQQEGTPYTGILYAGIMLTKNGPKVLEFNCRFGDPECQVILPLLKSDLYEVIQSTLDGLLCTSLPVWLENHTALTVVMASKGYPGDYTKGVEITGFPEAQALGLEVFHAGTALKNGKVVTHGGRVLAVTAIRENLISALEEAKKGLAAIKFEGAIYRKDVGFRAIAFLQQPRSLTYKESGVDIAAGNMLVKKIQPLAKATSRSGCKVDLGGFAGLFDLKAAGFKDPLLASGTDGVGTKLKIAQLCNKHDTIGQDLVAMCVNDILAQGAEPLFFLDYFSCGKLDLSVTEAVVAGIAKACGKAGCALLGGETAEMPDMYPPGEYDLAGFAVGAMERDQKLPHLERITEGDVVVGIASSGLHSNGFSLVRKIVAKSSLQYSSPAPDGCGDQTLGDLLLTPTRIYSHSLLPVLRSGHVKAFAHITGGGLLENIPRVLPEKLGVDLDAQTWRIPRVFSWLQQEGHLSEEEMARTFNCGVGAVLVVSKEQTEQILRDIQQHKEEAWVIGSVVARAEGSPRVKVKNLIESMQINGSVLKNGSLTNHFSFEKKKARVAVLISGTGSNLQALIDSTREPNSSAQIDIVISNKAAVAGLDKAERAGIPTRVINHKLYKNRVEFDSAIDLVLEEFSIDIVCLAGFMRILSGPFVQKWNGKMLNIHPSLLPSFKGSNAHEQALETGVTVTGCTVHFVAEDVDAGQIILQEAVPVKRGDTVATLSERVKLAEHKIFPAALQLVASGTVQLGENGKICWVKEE

Structure (SMILES) | IC50 [1] | IC50 (R2 [2]) | IC50 [3] | IC50 [4] | IC50 (R2 [5]) | IC50 (KB [6]) | IC50 (KB [7]) | IC50 (IGROV-1 [8]) | IC50 (IGROV-1 [9]) | IC50 (R2 [10]) | IC50 (KB [11]) | IC50 (KB [12]) | growth inhibition (GI) (KB [13]) | growth inhibition (GI) (KB [14]) | growth inhibition (GI) (KB [15]) | growth inhibition (GI) (IGROV-1 [16]) | growth inhibition (GI) (IGROV-1 [17]) | growth inhibition (GI) (IGROV-1 [18]) | relative binding affinity (RBA) [19] | Ki [20] | further results
Nc1nc2[nH]c(CCCCc3cscc3C(=O)N[C@@H](CCC(=O)O)C(=O)O)cc2c(=O)[nH]1 | > 1000 nM | > 1000 nM | 147 nM | > 1000 nM | > 1000 nM | 35.3 nM | > 1000 nM | 103 nM | > 1000 nM | > 1000 nM | – | – | – | – | – | – | – | – | – | – | –
Nc1nc2[nH]c(CCC#Cc3sccc3C(=O)N[C@@H](CCC(=O)O)C(=O)O)cc2c(=O)[nH]1 | > 1000 nM | > 1000 nM | > 1000 nM | > 1000 nM | > 1000 nM | > 1000 nM | > 1000 nM | – | – | > 1000 nM | – | – | – | – | – | – | – | – | – | – | –
Nc1nc2[nH]c(CCCCc3csc(C(=O)N[C@@H](CCC(=O)O)C(=O)O)c3)cc2c(=O)[nH]1 | > 1000 nM | > 1000 nM | 2.54 nM | > 1000 nM | 41.5 nM | 0.17 nM | > 1000 nM | 0.48 nM | > 1000 nM | > 1000 nM | 0.39 nM | 3.4 nM | inactive | Active | inactive | inactive | Active | inactive | > 1 | 390 nM | Ki [21]: 28100 nM
Nc1nc2[nH]c(CCC#Cc3ccc(C(=O)N[C@@H](CCC(=O)O)C(=O)O)s3)cc2c(=O)[nH]1 | > 1000 nM | > 1000 nM | 12.1 nM | > 1000 nM | > 1000 nM | > 1000 nM | > 1000 nM | > 1000 nM | > 1000 nM | > 1000 nM | – | – | – | – | – | – | – | – | – | – | –
Nc1nc2[nH]c(CCC#Cc3ccsc3C(=O)N[C@@H](CCC(=O)O)C(=O)O)cc2c(=O)[nH]1 | > 1000 nM | > 1000 nM | > 1000 nM | > 1000 nM | > 1000 nM | > 1000 nM | > 1000 nM | – | – | > 1000 nM | – | – | – | – | – | – | – | – | – | – | –
Nc1nc2[nH]c(CCCCc3cc(C(=O)N[C@@H](CCC(=O)O)C(=O)O)cs3)cc2c(=O)[nH]1 | > 1000 nM | > 1000 nM | 2.6 nM | > 1000 nM | 63.8 nM | 0.27 nM | > 1000 nM | 1.4 nM | > 1000 nM | > 1000 nM | 0.16 nM | > 20 nM | inactive | Active | inactive | inactive | Active | inactive | > 1 | 420 nM | Ki [21]: 30700 nM; Ratio Ki [22]: 70; IC50 [23]: 2.03 nM
